Tb MetRS inh = T. brucei MetRS inhibitors, primary screen, biochemical, luminescence | methionyl-tRNA synthetase (Trypanosoma brucei brucei) | hit rate 0.4% among 360,000 | purified T. brucei MetRS, ATP depletion, Kinase-Glo luminescence | AID 624268, 2012 | inhibition, % at 11.9 µM;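 active = inhibition above a per-plate cutoff of the control wells' mean inhibition plus 3 SD, cut at about 5.5% in these data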;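 also: 0% = DMSO wells median and 100% = median of wells with control inhibitor compound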
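System: purified T. brucei MetRS enzyme / Detection: Kinase-Glo luciferase luminescence reporting remaining unconsumed ATP / Medium: HEPES buffer with MgCl2, KCl, DTT, spermine, BSA, pyrophosphatase / Replication: singlicate, one well per compound / Evaluation: percent inhibition relative to median high and low control wells / Schedule: 2 h aminoacylation at 25 °C after 15 min preincubation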
procasp3 activ = activators of human procaspase-3 D3A mutant, primary screen, biochemical, absorbance, PC-3 D3A mutant, single concentration; recombinant procaspase-3 D3A, Ac-DEVD-pNA absorbance 405 nm; Caspase-3 (Homo sapiens), P42574; activation, % at 8.5 µM; hit rate 0.11% among 330,000; AID 463141, 2010;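 active = activation above the mean of all tested compounds plus 3 SD, cut at about 21% in these data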;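 also: 0% = DMSO alone and 100% = DMSO wells spiked with extra 5 µM PC-3 D3A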
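assay system = Procaspase-3 D3A mutant | signal = absorbance at 405 nm, 0 and 120 min | times = 1 h preincubation plus 2 h reaction at 25 °C | repeats = single replicate | read-out = % activation between DMSO and enzyme-spiked controls | medium = Zinc-free HEPES saline buffer with Triton X-100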
bovine MsrA act = bovine MsrA enzyme activators, primary screen, biochemical, absorbance, HTS | activation, % at 10.6 µM | purified bovine MsrA, absorbance read-out | Methionine sulfoxide reductase A (Bos taurus) | hit rate 0.3% among 360,000; in the data active = activation above about 7.5%;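 also: 0% = vehicle and 100% = reference activator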
MsrA inhibitor = bovine MsrA enzyme inhibitors, primary screen, biochemical, absorbance, HTS; Methionine sulfoxide reductase A (Bos taurus); inhibition, % at 15.5 µM; purified bovine MsrA, absorbance read-out; AID 651718, 2012; hit rate 0.75% among 360,000;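 also: 0% = vehicle wells with enzyme and 100% = reference inhibitor wells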
proCasp7 act = procaspase-7 activators, primary screen, counter-screen for procaspase-3 activator project, biochemical, absorbance, HTS, human; Caspase-7 (Homo sapiens), P55210; recombinant procaspase-7, Ac-DEVD-pNA absorbance 405 nm; D23A/D198A/D206A triple mutant, cannot self-cleave; scale: DMSO 0, 5 µM enzyme 100; activation, % at 8.5 µM; hit rate 0.093% among 330,000; AID 463210, 2010;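 active = percent activation above the screen-wide mean plus 3 SD, cut at about 25% in these data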
Target sequence (P55210 whole entry D23A/D198A/D206A): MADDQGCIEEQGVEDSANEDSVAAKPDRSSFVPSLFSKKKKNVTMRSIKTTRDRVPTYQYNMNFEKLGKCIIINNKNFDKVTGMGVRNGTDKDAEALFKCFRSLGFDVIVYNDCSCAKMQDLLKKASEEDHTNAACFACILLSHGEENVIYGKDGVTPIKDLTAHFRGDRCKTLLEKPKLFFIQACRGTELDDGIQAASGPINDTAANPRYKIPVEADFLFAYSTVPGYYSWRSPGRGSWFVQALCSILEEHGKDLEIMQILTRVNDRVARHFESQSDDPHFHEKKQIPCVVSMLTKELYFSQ
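Replicates: singlicate. Assay system: Procaspase-7 triple mutant (PC-7 D3A). Signal: 405 nm absorbance of p-nitroaniline. Times: 1 h preincubation, 2 h reaction. Buffer or medium: Zinc-free HEPES pH 7.4 with 300 mM NaCl, 0.01% Triton X-100. Also added: DEVD-pNA substrate. Benchmarks: DMSO wells as 0%, DMSO with 5 µM added PC-7 as 100%.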
MsrA inh confirm = bovine MsrA inhibitors, retest, confirmation, biochemical, absorbance, HTS; shares compounds with MsrA inhibitor; purified bovine MsrA, absorbance read-out; inhibition, % at 15.5 µM; hit rate 41% among 2,300;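 also: coupled to thioredoxin reductase with NADPH and selenocystamine and DMSO as substrate; 0% = vehicle only and 100% = full effect of reference inhibitor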
* = called active by the depositor; . = no result given. Shown are actives, neighbours in structure and some others; about 1.5% of the full set was active somewhere. Rule as the data show it, unless noted: active = inhibition above about 4.5%; inactive = the rest.

SMILES	Tb MetRS inh	procasp3 activ	bovine MsrA act	MsrA inhibitor	proCasp7 act	MsrA inh confirm
CCS(=O)(=O)N1CCN(Cc2c[nH]c3ccccc23)CC1	0.9	1.9	-2.3	0.3	2.2	.
O=C(NCC1CC1)c1cc([N+](=O)[O-])cc([N+](=O)[O-])c1	-0.6	6.1	3.6	8.5*	-4.8	7.1*
CCCCCCCCN1C(=O)[C@@H](CC(=O)NCCc2ccccc2OC)C[C@@]2(C(=O)OC)C1=C[C@H](C(C)(C)C)O[C@@H]2C	.	.	.	0.5	.	.
COc1ccc2cc(-c3nc4ccccc4n3C)c(=O)oc2c1	-0.3	10.7	-5.2	4.9*	2.5	2.1
NC(=O)COc1ccc2oc(=O)cc(-c3cc4ccccc4o3)c2c1	0.1	1.2	-3.8	22.8*	2.1	20.5*
Cc1ccc(NC(=O)CN(C)C(=O)CSc2ccccc2F)cc1	-0.3	1.6	-1.9	-0.9	8.3	.
NC1=NC(=O)/C(=C/c2cccs2)S1	0.1	9.4	-4.3	6.2*	-5.1	4.4
Cc1nc2nc(-c3cccs3)[nH]c2cc1Br	-1.0	7.7	0.7	7.0*	6.0	4.4
O=C(O)c1cccn2c(=O)c3ccccc3nc12	-0.5	0.3	-4.9	4.7*	-1.1	3.9
Cc1ccc(Nc2n[nH]c(C)c2[N+](=O)[O-])cc1C	-0.6	-4.1	-8.2	10.8*	4.6	8.2*
O=C1CS/C(=N/N=C/c2cccs2)N1	0.0	4.6	-6.4	6.4*	7.8	4.4
CCC(C(=O)Nc1c(C)cccc1C)n1c(-c2ccc(-c3ccccc3)cc2)nc2ccccc21 (centres undefined)	-0.5	.	.	2.5	.	.
C[C@H](CO)N1C[C@H](C)[C@@H](CN(C)C(=O)Nc2ccc(C(C)(C)C)cc2)OCc2cn(nn2)CCCC1=O	.	.	.	-0.2	.	.
C=CCn1cccc(C(=O)Nc2ccc(C)c(C)c2)c1=O	-1.4	-1.6	-5.3	2.5	-7.2	.
O=c1oc2ccccc2c(NCc2ccccc2F)c1[N+](=O)[O-]	-1.0	3.3	-7.8	8.8*	5.6	7.2*
CC1(C)OC(=O)C2=C(CC(CCc3ccccc3)OC2CCc2ccccc2)O1 (centres undefined)	.	.	.	-0.6	.	.
COC(=O)c1ccccc1NC(=S)NC(=O)C1CC1	0.0	-7.1	-2.3	11.9*	-11.1	10.7*
Cc1c(C(=O)N2CCOCC2)sc(NC(=O)c2ccc3c(c2)OCO3)c1C#N	-0.8	-1.0	-4.8	5.0*	0.7	4.0
Cn1cc(/C=C2\SC(=O)NC2=S)c2ccccc21	-0.1	-13.2	-11.4	22.1*	-29.6	7.0*
CC(=O)c1cccc(Oc2cc(NN3CCCCC3)c([N+](=O)[O-])cc2[N+](=O)[O-])c1	-0.3	7.6	-4.2	17.9*	-9.1	12.0*
CCOC(=O)C1=C(O)/C(=C/c2ccc(OCC(=O)O)c(OCC)c2)SC1=Nc1ccc(OC)cc1	-0.3	-14.4	-2.0	4.7*	-1.8	3.0
Cc1ccc(SCc2nc3ccccc3[nH]2)cc1	4.0	0.5	-1.9	1.5	6.5	.
Cc1ccc(Sc2ccc([N+](=O)[O-])cc2[N+](=O)[O-])nc1	-0.1	-4.2	-2.4	4.8*	9.2	2.9
O=C(C(=O)N1CCN(C(=O)C2CCC2)CC1)c1cccc(C(F)(F)F)c1	.	.	.	-0.5	.	.
O=C(O)CCCC(=O)OCCCc1cc2ccccc2c(=O)o1	.	.	.	0.2	.	.
COc1cc(-n2c(C)cc(O)cc2=O)ccc1Cl	.	.	.	-0.5	.	.
Cc1ccc2nc(-c3ccc(SCC(=O)Nc4nnc(C)s4)nc3)[nH]c2c1	3.9	-0.5	-5.5	1.6	0.1	.
CCCCc1c(-c2ccccc2OC)ncn1Cc1cccc(OC)c1	.	.	.	0.2	.	.
Cc1cc(Nc2cc(F)c(F)c(F)c2)cc(=O)n1-c1cc(F)c(F)c(F)c1	.	.	.	0.6	.	.

Screening data: PubChem, The Scripps Research Institute Molecular Screening Center
